Laboratory results: ChEMBL document CHEMBL1821687, “Discovery, synthesis, and biological evaluation of novel SMN protein modulators” (J Med Chem, 2011)

Key:
[1] = target: Survival motor neuron protein (Homo sapiens) (UniProt Q16637); experiment: Activation of SMN expressed in HEK293 cells assessed as rate of induction by SMN2-promotor driven luciferase reporter gene assay relative to basal level; type: cell-based; set-up: concentration or dose not given beside the values
In short: (§1)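 HEK-293 cells stably carrying the SMN2 reporter construct, kept in DMEM with 10% FCS, glutamax, pyruvate, pen/strep and 200 µg/mL hygromycin, and assayed without hygromycin. 2,000 cells/well were plated and adhered overnight at 37 °C, 5% CO2. Compounds were added as a 7-point titration, 50 µM to 25 nM final, in 0.46% DMSO, for 30–36 h. OneGlo luminescence was normalized to 4.5 mM sodium butyrate (100%) and DMSO (0%).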

[2] = target: Survival motor neuron protein (Homo sapiens) (UniProt Q16637); experiment: Activation of SMN expressed in HEK293 cells assessed as concentration required to reach 50% of maximum luciferase signal by SMN2-promotor driven luciferase reporter gene assay; type: cell-based; in short: as §1
[3] = target: T1, Luciferin 4-monooxygenase (Luciola lateralis, UniProt Q01158); experiment: Inhibition of fire fly luciferase; set-up: species or system Aquatica lateralis; settings: read-out: IC50
T1 sequence (Q01158 whole entry): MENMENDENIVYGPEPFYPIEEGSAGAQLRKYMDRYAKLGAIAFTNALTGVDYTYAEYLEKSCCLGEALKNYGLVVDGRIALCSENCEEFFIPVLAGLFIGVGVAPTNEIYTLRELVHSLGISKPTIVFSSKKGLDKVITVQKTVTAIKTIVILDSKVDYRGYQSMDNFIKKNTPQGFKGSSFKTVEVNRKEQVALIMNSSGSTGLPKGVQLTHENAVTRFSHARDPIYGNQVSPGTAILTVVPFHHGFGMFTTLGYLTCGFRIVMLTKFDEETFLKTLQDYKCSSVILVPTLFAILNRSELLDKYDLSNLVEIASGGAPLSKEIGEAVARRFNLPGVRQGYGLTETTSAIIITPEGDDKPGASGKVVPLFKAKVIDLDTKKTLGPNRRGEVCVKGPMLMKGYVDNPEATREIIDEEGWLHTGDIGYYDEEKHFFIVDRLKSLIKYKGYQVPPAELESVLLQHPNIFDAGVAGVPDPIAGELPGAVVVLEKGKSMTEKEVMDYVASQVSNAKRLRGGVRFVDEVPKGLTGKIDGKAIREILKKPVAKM

[4] = system: Caco-2; experiment: Apparent permeability from basolateral side to apical side of human Caco2 cells at 10 uM; type: ADME, cell-based; settings: caco-2, 10 µM
[5] = system: Liver; experiment: Half-life in mouse liver microsome at 1 uM; type: ADME; settings: microsomes
[6] = system: Caco-2; experiment: Apparent permeability from apical side to basolateral side of human Caco2 cells at 10 uM; type: ADME, cell-based; settings: caco-2, 10 µM

Survival motor neuron protein (Homo sapiens), sequence (Q16637 whole entry): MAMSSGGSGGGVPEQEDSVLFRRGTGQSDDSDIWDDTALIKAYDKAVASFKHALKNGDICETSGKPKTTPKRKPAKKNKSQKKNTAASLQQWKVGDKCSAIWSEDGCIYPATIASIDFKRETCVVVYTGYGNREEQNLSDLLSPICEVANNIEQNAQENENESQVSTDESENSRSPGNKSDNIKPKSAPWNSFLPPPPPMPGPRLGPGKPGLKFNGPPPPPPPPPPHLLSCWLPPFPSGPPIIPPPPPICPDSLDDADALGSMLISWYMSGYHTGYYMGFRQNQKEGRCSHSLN

| SMILES | Activity [1] | Activity [2] | IC50 [3] | Papp [4] | t1/2 [5] | Papp [6] |
| --- | --- | --- | --- | --- | --- | --- |
| CC(=O)C1CCN(c2ncc(-c3cccc(N(C)C)c3)s2)CC1 | 224% | 3.07 µM |  |  |  |  |
| CN(C)c1cccc(-c2cnc(N3CCC(C(N)=O)CC3)nc2)c1 | 236% | 0.613 µM |  |  |  |  |
| NC(=O)C1CCN(c2nc(-c3cccs3)cs2)CC1 | 51% | 7.72 µM |  |  |  |  |
| NC(=O)C1CCN(c2ncnc(-c3ccc4c(c3)OCCCO4)n2)CC1 | 186% | 2.44 µM |  |  |  |  |
| COc1ccc(-c2csc(N3CCC(C(N)=O)CC3)n2)cc1OC | 59% | 12.2 µM |  |  |  |  |
| Brc1ccc(-c2csc(N3CCNCC3)n2)cc1 | -97% | 24.4 µM |  |  |  |  |
| NC(=O)C1CCN(c2ncc(-c3cccc(N4CCCC4)c3)s2)CC1 | 685% | 0.387 µM |  |  |  |  |
| NC(=O)C1CCN(c2nc(-c3ccc(C(F)(F)F)cc3)cs2)CC1 | 386% | 2.44 µM |  |  |  |  |
| NC(=O)C1CCN(c2cc(-c3ccc4c(c3)OCCCO4)ncn2)CC1 | 211% | 7.72 µM |  |  |  |  |
| CC(=O)N1CCN(c2nc(-c3ccc(Br)cc3)cs2)CC1 | 234% | 3.07 µM |  |  |  |  |
| CN(C)c1cccc(-c2cnc(N3CCC(C(N)=O)CC3)s2)c1 | 550% | 0.039 µM |  |  |  |  |
| Brc1ccc(-c2csc(N3CCC(c4nnn[nH]4)CC3)n2)cc1 | 67% | 12.2 µM |  |  |  |  |
| CN(C)c1cccc(-c2ccnc(N3CCC(C(N)=O)CC3)n2)c1 | 446% | 0.772 µM |  |  |  |  |
| Cc1ccc(-c2nnc(N3CCC(C(N)=O)CC3)s2)cc1 | 54% | 0.244 µM |  |  |  |  |
| NC(=O)N1CCN(c2nc(-c3ccc(Br)cc3)cs2)CC1 | 89% | 12.2 µM |  |  |  |  |
| CN(C)c1ccc(-c2csc(N3CCC(C(N)=O)CC3)n2)cc1 | 64% | 30.7 µM |  |  |  |  |
| NC(=O)C1CCN(c2ncc(-c3ccc4c(c3)OC(F)(F)O4)s2)CC1 | 598% | 0.194 µM |  |  |  |  |
| N#CC1CCN(c2nc(-c3ccc(Br)cc3)cs2)CC1 | 78% | 30.7 µM |  |  |  |  |
| CC(=O)c1ccc(-c2csc(N3CCC(C(N)=O)CC3)n2)cc1 | 130% | 12.2 µM |  |  |  |  |
| CC(C)Oc1cccc(-c2ccnc(N3CCC(C(N)=O)CC3)n2)c1 | 298% | 0.154 µM | 10 µM | 17.3 ×10⁻⁶ cm/s | 18 min | 40.1 ×10⁻⁶ cm/s |
| CCOC(=O)C1CCN(c2ncc(-c3ccc4c(c3)OCCCO4)s2)CC1 | 320% | 0.031 µM |  |  |  |  |
